Screening data as filed in PubChem BioAssay.
Rows were chosen to be rich in hits. Some 5.1% of all compounds tested hit in one or more screens of this group.
STAT1 blocker: inhibitors of IFN-gamma induced STAT1 signaling. NIH 3T3 STAT1-luciferase reporter, luminescence. inhibition, % at 5.5 µM. actives 0.35% (n = 200,000). AID 920;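 active means inhibition above a set limit, the mean inhibition across all tested compounds plus 3 SD, cut at about 34% in these data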
APP 5'UTR act: activates APP 5'UTR luciferase reporter; actives 1% (n = 190,000); SH-SY5Y APP 5'UTR luciferase reporter, luminescence; zero percent = DMSO vehicle wells; activation, % at 2 µM;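 active means activation above a set limit, based on mean plus 3 SD of controls, cut at about 140% in these data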
STAT3 activator: increases IL-6 driven STAT3 reporter signal; activation (% of control), % at 5.6 µM; actives 0.91% (n = 190,000); U3A cells, IL-6 STAT3-luciferase reporter, luminescence; 100% = signal with IL-6 EC80 alone;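 active means activation above the screen-wide mean of compound activation plus 3 SD, cut at about 130% in these data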
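Material: STAT1-lacking human U3A cells, STAT3 luciferase reporter | Benchmarks: IL-6-only wells as 100% reference | Probe or stimulus: IL-6 (33 ng/mL) | Timing: Compound 1 h, then IL-6 6 h at 37 °C | Detection: Luminescence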
NF-kB neuron act: NF-kB expression increase, human neuronal cells; NF-kB reporter expression; hits give high values; fold change at 12.5 µM; actives 1.6% (n = 190,000); AID 1239; in the data active means fold change above about 3.3
STAT3 blocker: STAT3 signaling inhibition; actives 0.89% (n = 190,000); AID 862; inhibition, % at 5.5 µM; U3A cells, IL-6 STAT3-luciferase reporter, luminescence; host cell line lacks STAT1;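 active means inhibition above the mean inhibition across all screened compounds plus 3 SD, cut at about 44% in these data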
STAT1 activator: STAT1 signaling activation; NIH 3T3 STAT1-luciferase reporter, IFN-gamma, luminescence; 100% = IFN-gamma alone, no compound; activation (% of control), % at 5.5 µM; actives 2.6% (n = 200,000); AID 932;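 active means activation above the screen-wide mean activation plus 3 SD, cut at about 130% in these data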
Large screens that a line does not name were inactive.

CCOC(=O)N1CCN(c2nc(C(F)(F)F)nc3c(C)cc(C)cc23)CC1	none
Cc1cc2[nH]cnc2c([N+](=O)[O-])c1C	none
Cc1ccc(F)cc1NC(=O)c1ccc(NS(=O)(=O)c2ccc(Br)s2)cc1	none
COc1ccc2c(c1)CC/C2=N\NC(=O)c1ccccc1	STAT1 activator 129.6
Cc1ccccc1OCCCC(=O)Nc1ccccc1C(F)(F)F	none
O=C(c1ccc(Cl)cc1)c1coc2ccc(O)cc12	NF-kB neuron act 8.8
NC(=S)N1OC[C@@H]2COc3ccc4ccccc4c3[C@@H]21	none
COc1ccccc1OCc1ccc(C(=O)N(C)C)o1	none
COc1cccc(-n2c(SCC(=O)N3CCCC3)nc3c([nH]c4ccccc43)c2=O)c1	STAT3 activator 141.9 (no result: NF-kB neuron act)
CCOC(=O)c1cnc(Nc2nc3ccccc3o2)nc1CSC(=S)N(CC)CC	NF-kB neuron act 24
CC(C)(C)n1nnnc1C(c1cccc(C(F)(F)F)c1)N1CCC(O)CC1 (configuration not stated)	none
COc1ccc(NC(=O)CSc2nc3c([nH]c4ccccc43)c(=O)n2C)cc1	STAT3 activator 135.4
CCS/C(N)=N/N=C/c1cc(C)ccc1O	APP 5'UTR act 160.0, NF-kB neuron act 13.2, STAT1 activator 132.5
Nc1nnc(SCC(=O)NC23CC4CC(CC(C4)C2)C3)s1	none
COc1ccc(/C=C(\C#N)C(=O)OCC(=O)Nc2ccc(-c3nc4ccc(C)cc4s3)cc2)cc1	APP 5'UTR act 184, NF-kB neuron act 4.5
O=C(NCCc1ccccc1)c1ccncc1	STAT1 activator 130
Cn1c(CC(=O)Nc2ccccc2C(F)(F)F)c(Sc2ccccc2)c2ccccc21	none
CSc1ccc(/C=C/C(=O)Nc2ccccc2)cc1	STAT1 blocker 53.3, APP 5'UTR act 210.3, NF-kB neuron act 6.28, STAT3 blocker 79.2
Cc1ccc(S(=O)(=O)Nc2ccc3c(c2)ncn3C(C)(C)C)cc1	none
Cn1cc([N+](=O)[O-])c(C(=O)Nc2ccc(C3CCCCC3)cc2)n1	NF-kB neuron act 3.7
Clc1ccc(COn2nnc3ccccc32)c(Cl)c1	APP 5'UTR act 153, STAT1 activator 146
CCNC(=O)n1cc(-n2cncn2)c(-c2ccc(Cl)cc2)n1	none
O=C(c1cc(-c2cccs2)on1)N1CCN(c2ccc(F)cc2)CC1	NF-kB neuron act 3.4
O=C(c1cc(COc2ccc3ncccc3c2)on1)N1CCC(O)CC1	none
CCOC(=O)C(C)n1nc(/C=C/c2ccc(OC)cc2)ccc1=O (configuration not stated)	none
O=C(O)CCc1nc(-c2cccs2)no1	none
O=C(Nc1ccc2c(c1)oc1ccccc12)N1CCOCC1	NF-kB neuron act 3.81, STAT1 activator 140.4
COc1cc(OC)cc(C(=O)n2cnnc2N)c1	none
CCc1nc(N[C@@H](Cc2c[nH]c3ccccc23)C(=O)O)c2oc3ccccc3c2n1	none
CCN(C)c1ccc(/C=N\n2nnnc2N)cc1	STAT1 activator 141
C=CCn1c(COc2ccccc2)nnc1SC(C)C(=O)N/N=C/c1cc(Cl)ccc1O (configuration not stated)	NF-kB neuron act 3.5
Oc1ccccc1NCC(O)Cn1ccc2ccccc21 (configuration not stated)	STAT3 activator 135
Cc1ccc2nc(C(=O)O)c(C(=O)O)nc2c1	none
COc1ccc(Cn2c(=O)c3cccnc3n(Cc3ccc([N+](=O)[O-])cc3)c2=O)cc1	none
O=C(CSc1nc(Nc2ccccc2)nc(N2CCOCC2)n1)Nc1ccccc1Cl	NF-kB neuron act 6.7
O=C1N2CCCc3cccc(c32)C12Nc1ccccc1S2 (configuration not stated)	STAT3 activator 135
CCn1c(/C=C/c2c[nH]c3ccccc23)nc2ccccc2c1=O	APP 5'UTR act 182, NF-kB neuron act 3.4, STAT1 activator 148
COC(=O)c1ccc(COn2nnc3ccccc32)cc1	APP 5'UTR act 200, NF-kB neuron act 5.4
COc1cccc(/C=N/Nc2nn3cnnc3c3ccccc23)c1	none
CC1=CC(C)(C)N2C(=O)C3(C(C#N)=C(N)Oc4cc(O)ccc43)c3cccc1c32 (configuration not stated)	STAT1 activator 131
CCOC(=O)/C(=N/Nc1ccc(OC)cc1)Sc1nnc(CCc2ccccc2)n1-c1ccccc1	none
CC(=O)Nc1ccc(SCC(=O)c2cc(C)n(Cc3cccs3)c2C)cc1	STAT1 blocker 48, STAT3 blocker 95
CC(=O)Nc1ccc(N/C=C/C(=O)c2ccc(C)o2)cc1	STAT1 activator 143
CC(=O)c1cnc2cc(-c3ccc(C)cc3)nn2c1C	NF-kB neuron act 6.6, STAT1 activator 137
COc1ccccc1-c1noc(-c2cccs2)n1	NF-kB neuron act 3.8, STAT1 activator 130
O=C(Nc1cccnc1)c1cccnc1	none
Cc1ccc(C(=O)Nc2ncc(Cc3ccccc3)s2)o1	APP 5'UTR act 205
O=C1C(Nc2ccccc2)=C/C(=N/S(=O)(=O)c2cccs2)c2ccccc21	STAT3 activator 136
O=C(CSc1nnc(NC2CCCCC2)s1)NCc1ccco1	none
Cc1cccc(C)c1NC(=O)Cn1nnnc1N	none
CCCCn1nnnc1SCC(=O)c1ccc(C)c(C)c1	none
O=C(Cc1cccs1)Nc1cccc([N+](=O)[O-])c1	none
COc1cc2c(cc1OC)CN(C(C)C(=O)N1CCc3ccccc31)CC2 (configuration not stated)	none
COc1ccc(S(=O)(=O)N2CCCC(C(F)(F)F)C2)cc1 (configuration not stated)	none
CC(C)Cc1cc(C(=O)NCc2ccco2)no1	STAT1 activator 130 (no result: STAT3 activator, STAT3 blocker)
Cn1c(Sc2ccccc2Cl)c(C=O)c2ccccc21	none
O=C(O/N=C(\c1ccccc1)c1ccccn1)c1ccc(Cl)c(Cl)c1	none
CCOC(=O)C1=C(C)NC(=S)N(C=O)C1c1ccccc1 (configuration not stated)	none
COc1ccccc1OP(=O)(O)Oc1ccccc1OC	none
CCCCc1ccc(NC(=O)C2CCCO2)cc1 (configuration not stated)	STAT1 activator 130
Cc1ccc(C2NC(=O)c3c(sc4c3CCN(C)C4)N2)s1 (configuration not stated)	STAT1 activator 138.1
Cc1nc2ccccc2n1/C(=N\S(=O)(=O)c1ccccc1)c1ccccc1	none
C=CCc1ccc(OCCn2cccc2C=O)c(OC)c1	STAT1 activator 147
O=C(O)c1cccc(N/N=C/c2ccc(F)c(F)c2)c1	none
CNC(=O)NC(=O)C(C)OC(=O)c1c2c(nc3ccccc13)/C(=C/c1cccs1)CC2 (configuration not stated)	STAT1 activator 130
O=C(O)C(=O)Cc1c[nH]c2ccccc12	STAT3 activator 132.9
